Measured values from ChEMBL document CHEMBL4665897, “α-Linolenic Acid-Valproic Acid Conjugates: Toward Single-Molecule Polypharmacology for Multiple Sclerosis” (ACS Med Chem Lett, 2020).
Activity calls are given as the source filed them.

Experiments:
Olineu [1] = experiment: Induction in mouse Oli-neu cell differentiation to oligodendrocytes assessed as increase in CNPase expression at 5 uM after 72 hrs by Western blot analysis; assay type: functional
Method in brief: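 Oli-Neu cells exposed to 5 μM compound; Olig2 was assessed at 48 h and CNPase at 72 h. Values are % of control, mean SE of at least three experiments, one-way ANOVA with Bonferroni.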

Olineu [2] = experiment: Induction in mouse Oli-neu cell differentiation to oligodendrocytes assessed as increase in filament length at 5 uM after 48 hrs; assay type: functional
Method in brief: (§1)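 Oli-Neu cells (immortalized mouse oligodendrocyte precursors) exposed to 5 μM compound for 48 h. Proliferation was scored by cell counting and differentiation by filament length. Values are % of control, mean SE of at least three experiments, one-way ANOVA with Bonferroni.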

[3] = test system: Cerebellar granule neurone; experiment: Neuroprotective activity against glutamate/glycine-induced excitotoxicity in rat primary Cerebellar granule neurone at 25 uM preincubated for 6 hrs measured after 24 hrs by MTT assay; assay type: functional, tissue-based
Method in brief: (§2)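 Primary rat cerebellar granule neurons at 8 DIV pretreated 6 h with compound (5, 10, 25 μM), then 100 μM glutamate/10 μM glycine added for a further 24 h with compound present. Viability was read by MTT, expressed as % of control. Values are mean SE of at least four experiments, each in triplicate.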

[4] = test system: Cerebellar granule neurone; experiment: Neuroprotective activity against glutamate/glycine-induced excitotoxicity in rat primary Cerebellar granule neurone at 10 uM preincubated for 6 hrs measured after 24 hrs by MTT assay; assay type: functional, tissue-based; method in brief: as §2
[5] = test system: Cerebellar granule neurone; experiment: Neuroprotective activity against glutamate/glycine-induced excitotoxicity in rat primary Cerebellar granule neurone at 5 uM preincubated for 6 hrs measured after 24 hrs by MTT assay; assay type: functional, tissue-based; method in brief: as §2
Olineu [6] = experiment: Induction in mouse Oli-neu cell differentiation to oligodendrocytes assessed as decrease in cell number at 5 uM after 48 hrs; assay type: functional; method in brief: as §1
[7] = target: T1, Histone deacetylase (Homo sapiens) (UniProt Q13547+O15379+Q9UBN7+Q92769+Q9UQL6+Q8WUI4+Q9BY41+Q96DB2+P56524+Q9UKV0+Q969S8); experiment: Inhibition of HDAC in human medulloblastoma (DAOY) cells assessed as increase in acetylated histone levels at […] after 48 hrs by densitometric analysis
[8] = target: T1, Histone deacetylase (Homo sapiens); experiment: Inhibition of HDAC in human medulloblastoma (DAOY) cells assessed as increase in acetylated histone levels at 0.5 mM after 48 hrs by densitometric analysis
Method in brief: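 HDAC inhibition in human DAOY medulloblastoma cells was read as acetylated histone H3 by immunoblot densitometry. […] Values are mean SD of three independent experiments, Newman–Keuls after ANOVA versus vehicle.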

Olineu [9] = experiment: Induction in mouse Oli-neu cell differentiation to oligodendrocytes assessed as decrease in Olig2 expression at 5 uM after 48 hrs by Western blot analysis
N9 (Mus musculus) [10] = experiment: Immunomodulatory activity in LPS treated mouse N9 microglial cells assessed as reduction in nitrite level at 0.5 uM preincubated for 6 hrs by Griess reagent assay; settings: time 24.0 hrs
N9 (Mus musculus) [11] = experiment: Immunomodulatory activity in LPS treated mouse N9 microglial cells assessed as shift in M1 neurotoxic phenotype to M2 neuroprotective by measuring TREM2 expression level at 0.5 uM preincubated for 6 hrs by western blot analysis
N9 (Mus musculus) [12] = experiment: Immunomodulatory activity in LPS treated mouse N9 microglial cells assessed as shift in M1 neurotoxic phenotype to M2 neuroprotective by measuring decrease in iNOS expression level at 0.5 uM preincubated for 6 hrs by western blot analysis

CC/C=C\C/C=C\C/C=C\CCCCCCCC(=O)NCCNC(=O)C(CCC)CCC
active: Activity (Olineu [1]) | Activity (Olineu [2]) | Activity [4] | Activity [5] | Activity (Olineu [6]) | inhibition [7] | inhibition [8] | Activity (Olineu [9]) | inhibition (N9 (Mus musculus) [10]) | inhibition (N9 (Mus musculus) [12])
inactive: Activity [3] | inhibition (N9 (Mus musculus) [11])

CC/C=C\C/C=C\C/C=C\CCCCCCCC(=O)NCCOC(=O)C(CCC)CCC
inactive: Activity [3] | inhibition (N9 (Mus musculus) [11])
active: Activity (Olineu [2]) | Activity [4] | Activity [5] | Activity (Olineu [6]) | inhibition [7] | inhibition [8] | Activity (Olineu [9]) | inhibition (N9 (Mus musculus) [10]) | inhibition (N9 (Mus musculus) [12])

CC/C=C\C/C=C\C/C=C\CCCCCCCC(=O)O
inactive: Activity [3]

CCCC(CCC)C(=O)O
active: Activity (Olineu [1]) | Activity (Olineu [6]) | inhibition [7]
inactive: Activity [3] | Activity [4] | Activity [5]
